The source of these data is ChEMBL document CHEMBL1155599, “Ancistrolikokines A-C: new 5,8'-coupled naphthylisoquinoline alkaloids from Ancistrocladus likoko” (J Nat Prod, 2000).

The structures appear in SMILES notation. Values after ≈ are worked out from the molar mass of the structure shown.

A short description of series [1]: Cytotoxicity against rat L6 cells after 72 hrs. The format is cell-based. The conditions noted are these: read-out: MIC.
Series [2] deals with Plasmodium falciparum. Kind of series: Antimalarial activity after 48 hrs against Plasmodium falciparum NF54 infected human erythrocytes by [3H]hypoxanthine uptake. Type of series: functional, organism-based. A digest of the protocol: (§1)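 Modified [3H]hypoxanthine incorporation assay; infected human red blood cells exposed to serial drug dilutions for 48 h at 37 °C under reduced O2/elevated CO2, then [3H]hypoxanthine added and incubated a further 24 h; harvested on glass fiber filters, scintillation counted. IC50 from sigmoidal inhibition curve; duplicates, repeated at least once. NF54 is drug-sensitive, K1 is chloroquine/pyrimethamine-resistant.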

For series [3], the system named is Plasmodium falciparum. Kind of series: Antimalarial activity after 48 hrs against Plasmodium falciparum K1 infected human erythrocytes by [3H]hypoxanthine uptake. The format is functional, organism-based. The gist of the method:
as §1

In general, IC50 refers to the midpoint of a concentration-inhibition curve. Take `COc1cc(O)c(-c2ccc(OC)c3c(O)cc(C)cc23)c2c1[C@H](C)N[C@H](C)C2` [ANCISTROLIKOKINE B]: the MCC at 72 h in series [1] came to 30 µg/mL. Further, the IC50 in the series on Plasmodium falciparum [2] was found to be 0.538 µg/mL (≈ 1.37 µM); with Plasmodium falciparum [3], 0.208 µg/mL (≈ 0.529 µM).
On to `COc1cc(O)c(-c2ccc(OC)c3c(O)cc(C)cc23)c2c1[C@@H](C)N(C)[C@H](C)C2` [ANCISTROLIKOKINE C], for which the IC50 in the series on Plasmodium falciparum [2] came out at 6.23 µg/mL (≈ 15.3 µM); with Plasmodium falciparum [3], 0.924 µg/mL (≈ 2.27 µM).
As to `COc1cc(C)cc2c(-c3c(O)cc(O)c4c3C[C@@H](C)N[C@@H]4C)ccc(O)c12` [KORUPENSAMINE A], the MCC at 72 h in series [1] was determined as 100 µg/mL. Also, the IC50 in the series on Plasmodium falciparum [2] turned out to be 0.024 µg/mL (≈ 0.0632 µM); in the series with Plasmodium falciparum [3], 0.072 µg/mL (≈ 0.19 µM).
The like results for `COc1cc(O)c2c(c1-c1ccc(O)c3c(OC)cc(C)cc13)C[C@@H](C)N(C)[C@@H]2C` [ANCISTROLIKOKINE A] were, in that order, 90 µg/mL, 0.191 µg/mL (≈ 0.469 µM) and 0.14 µg/mL (≈ 0.344 µM).
